According to ChEMBL document CHEMBL4196055, “Synthesis and biological evaluation of α-santonin derivatives as anti-hepatoma agents” (Eur J Med Chem, 2018):
pIC50: −log10 of the molar value.

What was measured:
[1] = system: HepG2; assay: Antiproliferative activity against human HepG2 cells at 10 uM after 24 hrs by CCK-8 assay relative to control; type: functional
In short: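 HepG-2 grown in DMEM with 10% FBS and penicillin/streptomycin (37 °C, 5% CO2). Seeded 2 × 10^5 cells/well for 24 h, then given a single 10 μM dose or 1% DMSO vehicle for 24 h. CCK-8 reagent for 1 h, A450 read, and percent inhibition calculated against untreated control cells.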

[2] = Antiproliferative activity against human QSG7701 cells after 24 hrs by CCK-8 assay; type: cell-based; settings: QSG7701, 24 h
In short: (§1)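 Cells in 10% FBS medium with penicillin/streptomycin at 37 °C, 5% CO2; HepG-2 in DMEM, QGY-7703, SMMC-7721 and QSG-7701 in RPMI 1640. Seeded 2 × 10^5 cells/well, grown 24 h, then exposed to five concentrations of compound or 1% DMSO vehicle for 24 h. CCK-8 added for 1 h, absorbance read at 450 nm; IC50 derived from the 5-dose data.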

[3] = system: QGY-7703; assay: Antiproliferative activity against human QGY7703 cells after 24 hrs by CCK-8 assay; type: functional, cell-based; settings: QGY-7703, 24 h; in short: as §1
[4] = system: HepG2; assay: Antiproliferative activity against human HepG2 cells after 24 hrs by CCK-8 assay; type: functional, cell-based; settings: HepG2, 24 h; in short: as §1
[5] = system: SMMC-7721; assay: Antiproliferative activity against human SMMC7721 cells after 24 hrs by CCK-8 assay; type: functional, cell-based; settings: SMMC-7721, 24 h; in short: as §1
[6] = system: QGY-7703; assay: Induction of apoptosis in human QGY7703 cells assessed as necrotic cells at 15 uM after 24 hrs by Annexin-V FITC/propidium iodide staining based flow cytometric analysis (reference value: 0.6 to 0.7%); type: functional
In short: (§2)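 Assay in QGY-7703 cells kept in RPMI 1640 with 10% FBS. Seeded at 5 × 10^5 cells/well for 24 h, then treated for 24 h with 5, 10 or 15 μM compound, DMSO as control. Annexin V-FITC/PI staining for 15 min at room temperature in the dark, then immediate flow cytometry to count the apoptotic fractions.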

[7] = system: QGY-7703; assay: Induction of apoptosis in human QGY7703 cells assessed as early apoptotic cells at 10 uM after 24 hrs by Annexin-V FITC/propidium iodide staining based flow cytometric analysis (reference value: 0.8 to 1%); type: functional; in short: as §2
[8] = system: QGY-7703; assay: Induction of apoptosis in human QGY7703 cells assessed as viable cells at 10 uM after 24 hrs by Annexin-V FITC/propidium iodide staining based flow cytometric analysis (reference value: 94.2 to 94.3%); type: functional; settings: QGY-7703, 24 h, read-out: Activity; in short: as §2
[9] = system: QGY-7703; assay: Induction of apoptosis in human QGY7703 cells assessed as viable cells at 5 uM after 24 hrs by Annexin-V FITC/propidium iodide staining based flow cytometric analysis (reference value: 94.2 to 94.3%); type: functional; settings: QGY-7703, 24 h, read-out: Activity; in short: as §2
[10] = system: QGY-7703; assay: Induction of apoptosis in human QGY7703 cells assessed as early apoptotic cells at 5 uM after 24 hrs by Annexin-V FITC/propidium iodide staining based flow cytometric analysis (reference value: 0.8 to 1%); type: functional; in short: as §2
[11] = system: QGY-7703; assay: Induction of apoptosis in human QGY7703 cells assessed as late apoptotic cells at 15 uM after 24 hrs by Annexin-V FITC/propidium iodide staining based flow cytometric analysis (reference value: 4.1 to 4.3%); type: functional; in short: as §2
[12] = system: QGY-7703; assay: Induction of apoptosis in human QGY7703 cells assessed as necrotic cells at 10 uM after 24 hrs by Annexin-V FITC/propidium iodide staining based flow cytometric analysis (reference value: 0.6 to 0.7%); type: functional; in short: as §2
[13] = system: QGY-7703; assay: Induction of apoptosis in human QGY7703 cells assessed as late apoptotic cells at 5 uM after 24 hrs by Annexin-V FITC/propidium iodide staining based flow cytometric analysis (reference value: 4.1 to 4.3%); type: functional; in short: as §2
[14] = system: QGY-7703; assay: Induction of apoptosis in human QGY7703 cells assessed as necrotic cells at 5 uM after 24 hrs by Annexin-V FITC/propidium iodide staining based flow cytometric analysis (reference value: 0.6 to 0.7%); type: functional; in short: as §2
[15] = system: QGY-7703; assay: Induction of apoptosis in human QGY7703 cells assessed as early apoptotic cells at 15 uM after 24 hrs by Annexin-V FITC/propidium iodide staining based flow cytometric analysis (reference value: 0.8 to 1%); type: functional; in short: as §2
[16] = system: QGY-7703; assay: Induction of apoptosis in human QGY7703 cells assessed as late apoptotic cells at 10 uM after 24 hrs by Annexin-V FITC/propidium iodide staining based flow cytometric analysis (reference value: 4.1 to 4.3%); type: functional; in short: as §2
[17] = system: QGY-7703; assay: Induction of apoptosis in human QGY7703 cells assessed as viable cells at 15 uM after 24 hrs by Annexin-V FITC/propidium iodide staining based flow cytometric analysis (reference value: 94.2 to 94.3%); type: functional; settings: QGY-7703, 24 h, read-out: Activity; in short: as §2

Structure (SMILES)	Activity [1]	pIC50 [2]	pIC50 [3]	pIC50 [4]	pIC50 [5]	other results
C=C1C(=O)O[C@@H]2C3=C(C)[C@@H](OC(=O)/C=C/c4ccc(SC)cc4)CC3[C@](C)(OC(C)=O)CC[C@@H]12 (some centres undefined)	36.24%					
C=C1C(=O)O[C@@H]2C3=C(C)[C@@H](OC(=O)c4ccc(F)cc4)CC3[C@](C)(OC(C)=O)CC[C@@H]12 (some centres undefined)	78.61%	4.41	5.17	5.21	5.30	
C=C1C(=O)O[C@@H]2C3=C(C)[C@@H](OC(=O)c4ccc(Br)cc4)CC3[C@](C)(OC(C)=O)CC[C@@H]12 (some centres undefined)	71.06%	4.28	4.86	5.13	5.18	
C=C1C(=O)O[C@@H]2C3=C(C)[C@@H](OC(=O)/C=C/c4ccc([N+](=O)[O-])cc4)CC3[C@](C)(OC(C)=O)CC[C@@H]12 (some centres undefined)	42.67%					
C=C1C(=O)O[C@@H]2C3=C(C)[C@@H](OC(=O)/C=C/c4ccc(Br)cc4)CC3[C@](C)(OC(C)=O)CC[C@@H]12 (some centres undefined)	61.39%	4.04	5.05	4.93	5.22	
C=C1C(=O)O[C@@H]2C3=C(C)[C@@H](OC(=O)/C=C/c4ccc(F)cc4)CC3[C@](C)(OC(C)=O)CC[C@@H]12 (some centres undefined)	67.53%	< 4.00	4.91	5.00	5.24	
C=C1C(=O)O[C@@H]2C3=C(C)[C@@H](OC(=O)/C=C/c4ccc(C)cc4)CC3[C@](C)(OC(C)=O)CC[C@@H]12 (some centres undefined)	72.03%	< 4.00	4.97	5.06	5.30	
C=C1C(=O)O[C@@H]2C3=C(C)[C@@H](OC(=O)c4ccc(C(C)(C)C)cc4)CC3[C@](C)(OC(C)=O)CC[C@@H]12 (some centres undefined)	64.41%	4.31	5.29	4.95	5.03	
C=C1C(=O)O[C@@H]2C3=C(C)[C@@H](OC(=O)c4ccc(CCCC)cc4)CC3[C@](C)(OC(C)=O)CC[C@@H]12 (some centres undefined)	67.53%	4.35	5.14	4.99	5.13	
C=C1C(=O)O[C@@H]2C3=C(C)[C@@H](OC(=O)c4ccccc4)CC3[C@](C)(OC(C)=O)CC[C@@H]12 (some centres undefined)	68.47%	< 4.00	4.89	5.10	5.22	
C=C1C(=O)O[C@@H]2C3=C(C)[C@@H](OC(=O)c4ccc(CC)cc4)CC3[C@](C)(OC(C)=O)CC[C@@H]12 (some centres undefined)	42.33%					
C=C1C(=O)O[C@@H]2C3=C(C)[C@@H](OC(=O)c4ccc(C(F)(F)F)cc4)CC3[C@](C)(OC(C)=O)CC[C@@H]12 (some centres undefined)	72.42%	4.39	5.25	5.25	5.26	
C=C1C(=O)O[C@@H]2C3=C(C)[C@@H](OC(=O)c4ccc(OC(F)(F)F)cc4)CC3[C@](C)(OC(C)=O)CC[C@@H]12 (some centres undefined)	69.25%	4.43	4.95	5.12	5.21	
C=C1C(=O)O[C@@H]2C3=C(C)[C@@H](OC(=O)/C=C/c4ccc(OCC)cc4)CC3[C@](C)(OC(C)=O)CC[C@@H]12 (some centres undefined)	49.75%					
O=c1[nH]cc(F)c(=O)[nH]1 [FLUOROURACIL]	50.58%	5.16	4.85		4.90	Activity [6]: 0.4%; Activity [7]: 12.6%; viability at 10 µM [8]: 76.3%; viability at 5 µM [9]: 88.4%; Activity [10]: 10.7%; Activity [11]: 35.5%; Activity [12]: 0.1%; Activity [13]: 0.9%; Activity [14]: 0%; Activity [15]: 23%; Activity [16]: 11.1%; viability at 15 µM [17]: 41.1%
C=C1C(=O)O[C@@H]2C3=C(C)[C@@H](OC(=O)/C=C/c4ccc(OC)cc4)CC3[C@](C)(OC(C)=O)CC[C@@H]12 (some centres undefined)	61.14%	< 4.00	4.93	4.92	5.27	
C=C1C(=O)O[C@@H]2C3=C(C)[C@@H](OC(=O)c4ccc(I)cc4)CC3[C@](C)(OC(C)=O)CC[C@@H]12 (some centres undefined)	63.11%	4.44	5.05	5.12	5.38	
C=C1C(=O)O[C@@H]2C3=C(C)[C@@H](OC(=O)c4ccc(C#N)cc4)CC3[C@](C)(OC(C)=O)CC[C@@H]12 (some centres undefined)	62.58%	< 4.00	4.64	5.04	5.17	
C=C1C(=O)O[C@@H]2C3=C(C)[C@@H](OC(=O)c4ccc(C(C)C)cc4)CC3[C@](C)(OC(C)=O)CC[C@@H]12 (some centres undefined)	37.86%					
C=C1C(=O)O[C@@H]2C3=C(C)[C@@H](OC(=O)c4ccc(OC)cc4)CC3[C@](C)(OC(C)=O)CC[C@@H]12 (some centres undefined)	53.03%	< 4.00	4.65	4.91	5.05	
C=C1C(=O)O[C@@H]2C3=C(C)[C@@H](OC(=O)c4ccc(CCCCC)cc4)CC3[C@](C)(OC(C)=O)CC[C@@H]12 (some centres undefined)	58.08%	4.41	5.14	4.97	4.73	
C=C1C(=O)O[C@@H]2C3=C(C)[C@@H](OC(=O)/C=C/c4ccc(C#N)cc4)CC3[C@](C)(OC(C)=O)CC[C@@H]12 (some centres undefined)	48.53%					
C=C1C(=O)O[C@@H]2C3=C(C)[C@@H](OC(=O)/C=C/c4ccccc4)CC3[C@](C)(OC(C)=O)CC[C@@H]12 (some centres undefined)	56.11%	< 4.00	4.73	4.79	5.19	
C=C1C(=O)O[C@@H]2C3=C(C)[C@@H](OC(=O)c4ccc(CCC)cc4)CC3[C@](C)(OC(C)=O)CC[C@@H]12 (some centres undefined)	62.47%	4.47	5.08	5.00	5.19	
C=C1C(=O)O[C@@H]2C3=C(C)[C@@H](OC(=O)c4ccc(C)cc4)CC3[C@](C)(OC(C)=O)CC[C@@H]12 (some centres undefined)	58.47%	< 4.00	4.91	5.07	5.19	
C=C1C(=O)O[C@@H]2C3=C(C)[C@@H](O)CC3[C@](C)(OC(C)=O)CC[C@@H]12 (some centres undefined)	32.02%					
C=C1C(=O)O[C@@H]2C3=C(C)[C@@H](OC(=O)/C=C/c4ccc(C(F)(F)F)cc4)CC3[C@](C)(OC(C)=O)CC[C@@H]12 (some centres undefined)	71.14%	4.36	4.90	5.17	5.21	
C=C1C(=O)O[C@@H]2C3=C(C)[C@@H](OC(=O)/C=C/c4ccc(OCCC)cc4)CC3[C@](C)(OC(C)=O)CC[C@@H]12 (some centres undefined)	47.78%					
